In ChEMBL document CHEMBL1132240, “Design and synthesis of modified quinolones as antitumoral acridones” (J Med Chem, 1999):

Experiments:
P388 [1] = assay: Cytotoxic activity Murine Lymphocytic Leukemia P388 Concentration of agent required to reduce cell viability by 90%; assay type: functional; conditions: Mus musculus
Method in brief: (§1)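 Modified MTT assay. Cells seeded per well with graded drug: CHO 2.5 × 10^3, B16 5 × 10^3, P388 and LLC 10^4, HL-60 and LoVo 5 × 10^4. After 68 h, MTT (2.5 mg/mL) added for 4 h at 37 °C. Formazan dissolved in DMSO and A550 read. Inhibition taken as fractional A550 decrease vs control. IC50/IC90 from Chou's median-effect equation.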

HL-60 [2] = assay: Cytotoxic activity against Human promyelocytic Leukemia HL-60 Concentration of agent required to reduce cell viability by 50%; assay type: functional, cell-based; method in brief: as §1
P388 [3] = assay: Cytotoxic activity against Murine Lymphocytic Leukemia P388 Concentration of agent required to reduce cell viability by 50%; assay type: functional, cell-based; conditions: Mus musculus; method in brief: as §1
HL-60 [4] = assay: Cytotoxic activity against Human promyelocytic Leukemia HL-60 Concentration of agent required to reduce cell viability by 90%; assay type: functional; method in brief: as §1
[5] = system: Lewis lung carcinoma cell line; assay: Cytotoxic activity against solid tumor LLC(Lewis lung carcinoma), concentration of agent required to reduce cell viability by 90%; assay type: functional; conditions: Mus musculus; method in brief: as §1
LoVo [6] = assay: Cytotoxic activity against solid tumor, LoVo, (human colon adenocarcinoma) concentration of agent required to reduce cell viability by 50%; assay type: functional, cell-based; method in brief: as §1
B16 [7] = assay: Cytotoxic activity against solid tumor, B16 (murine melanoma) concentration of agent required to reduce cell viability by 50%; assay type: functional, cell-based; conditions: Mus musculus; method in brief: as §1
[8] = system: Lewis lung carcinoma cell line; assay: Cytotoxic activity against solid tumor LLC(Lewis lung carcinoma), concentration of agent required to reduce cell viability by 50%; assay type: functional, cell-based; conditions: Mus musculus; method in brief: as §1
P388 [9] = assay: Cytotoxic activity against murine lymphocytic leukemia P388 concentration of agent required to reduce cell viability by 50%; assay type: functional, cell-based; conditions: Mus musculus; method in brief: as §1
[10] = Ratio of cytotoxicity of compound towards bone marrow sample and to that of HL-60 was determined as IC50BM/IC50HL; assay type: functional
Method in brief: (§2)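 Second-stage assay on HL-60 (5 × 10^4/well) and soybean-agglutinin-negative mononuclear marrow cells (5 × 10^5/well) from six healthy donors. Four wells per concentration, 48 h at 37 °C, then [125I]iododeoxyuridine plus fluorodeoxyuridine for 18 h. Inhibition from fractional uptake decrease; IC50/IC90 by median-effect equation. Ranges are antilog(mean log ± 2SD); ratios use mean antilogs.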

HL-60 [11] = assay: Cytotoxic activity against human promyelocytic leukemia HL-60 concentration of agent required to reduce cell viability by 90%; assay type: functional; method in brief: as §1
[12] = Ratio of cytotoxicity of compound towards bone marrow sample and to that of HL-60 was determined as IC50BM/IC90HL; assay type: functional; method in brief: as §2
P388 [13] = assay: Cytotoxic activity against murine lymphocytic leukemia P388 concentration of agent required to reduce cell viability by 90%; assay type: functional; conditions: Mus musculus; method in brief: as §1
Homo sapiens [14] = species: Homo sapiens; assay: Relative cytotoxicity against human bone marrow samples; assay type: functional; method in brief: as §2
B16 [15] = assay: Cytotoxic activity against solid tumor, B16 (murine melanoma) Concentration of agent required to reduce cell viability by 90%; assay type: functional; conditions: Mus musculus; method in brief: as §1
HL-60 [16] = assay: (§3) Relative cytotoxicity against human promyelocytic leukemia(HL-60) cells; assay type: functional; method in brief: as §2
HL-60 [17] = assay: Cytotoxic activity against human promyelocytic leukemia HL-60 concentration of agent required to reduce cell viability by 50%; assay type: functional, cell-based; method in brief: as §1
[18] = Ratio of cytotoxicity of compound towards bone marrow sample and to that of HL-60 was determined as IC90BM/IC90HL; assay type: functional; method in brief: as §2
CHO [19] = assay: Cytotoxic activity against solid tumor, CHO (Chinese hamster ovaric carcinoma) Concentration of agent required to reduce cell viability by 50%; assay type: functional, cell-based; conditions: Cricetulus griseus; method in brief: as §1
LoVo [20] = assay: Cytotoxic activity against solid tumor, LoVo, (human colon adenocarcinoma) concentration of agent required to reduce cell viability by 90%; assay type: functional; method in brief: as §1
CHO [21] = assay: Cytotoxic activity against solid tumor, CHO (Chinese hamster ovaric carcinoma) concentration of agent required to reduce cell viability by 90%; assay type: functional; conditions: Cricetulus griseus; method in brief: as §1
HL-60 [22] = assay: as §3; assay type: functional, cell-based; method in brief: as §2
CHO [23] = assay: Cytotoxic activity against solid tumor, CHO (Chinese hamster ovaric carcinoma) Concentration of agent required to reduce cell viability by 90%; assay type: functional; conditions: Cricetulus griseus; method in brief: as §1
[24] = Ratio of antilog(mean log IC50 in bone marrow sample) and antolog(mean log IC50) in HL-60); assay type: functional; method in brief: as §2
B16 [25] = assay: Cytotoxic activity against solid tumor, B16 (murine melanoma) Concentration of agent required to reduce cell viability by 50%; assay type: functional, cell-based; conditions: Mus musculus; method in brief: as §1
[26] = Ratio of antilog(mean log IC90 in bone marrow sample) and antolog(mean log IC90) in HL-60); assay type: functional; method in brief: as §2
LoVo [27] = assay: Cytotoxic activity against solid tumor, LoVo, (human colon adenocarcinoma) Concentration of agent required to reduce cell viability by 50%; assay type: functional, cell-based; method in brief: as §1
[28] = Ratio of antilog(mean log IC50 in bone marrow sample) and antolog(mean log IC90) in HL-60); assay type: functional; method in brief: as §2
Homo sapiens [29] = species: Homo sapiens; assay: Relative cytotoxicity against Human bone marrow samples; Value is in range, activity expressed as IC50; assay type: functional; method in brief: as §2
Homo sapiens [30] = species: Homo sapiens; assay: Relative cytotoxicity against Human bone marrow samples; Value is in range, activity expressed as IC90; assay type: functional; method in brief: as §2
LoVo [31] = assay: Cytotoxic activity against solid tumor, LoVo, (human colon adenocarcinoma) Concentration of agent required to reduce cell viability by 90%; assay type: functional; method in brief: as §1
HL-60 [32] = assay: Relative cytotoxicity against Human promyelocytic Leukemia(HL-60) cells; Value is in range, activity expressed as IC90; assay type: functional; method in brief: as §2
HL-60 [33] = assay: Relative cytotoxicity against Human promyelocytic Leukemia(HL-60) cells; Value is in range, activity expressed as IC50; assay type: functional, cell-based; method in brief: as §2

| SMILES | IC90 (P388 [1]) [µM] | IC50 (HL-60 [2]) [µM] | IC50 (P388 [3]) [µM] | IC90 (HL-60 [4]) [µM] | IC50 (P388 [9]) [µM] | IC90 (HL-60 [11]) [µM] | IC90 (P388 [13]) [µM] | IC50 (HL-60 [17]) [µM] | other results |
| --- | --- | --- | --- | --- | --- | --- | --- | --- | --- |
| CCn1c2cc(Cl)ccc2c(=O)c2c(O)cc(O)cc21 | > 100 | > 100 | > 100 | > 100 | – | – | – | – | – |
| CCn1c2cc(N3CCN(C)CC3)c(N)cc2c(=O)c2c(O)cc(OC)cc21 | – | – | – | – | 2.9 | 24 | 8.9 | 17 | IC90 [5]: 11 µM; IC50 (LoVo [6]): 10 µM; IC50 (B16 [7]): 8.6 µM; IC50 [8]: 9.3 µM; Ratio [10]: 0.4; Ratio [12]: 0.4; IC50 (Homo sapiens [14]): 10.7 µM; IC90 (Homo sapiens [14]): 89.1 µM; IC90 (B16 [15]): 12 µM; IC90 (HL-60 [16]): 22.9 µM; Ratio [18]: 2.7; IC50 (CHO [19]): 6 µM; IC90 (LoVo [20]): 15 µM; IC90 (CHO [21]): 11 µM; IC50 (HL-60 [22]): 19.1 µM |
| CN1CCN(c2cc3c(cc2N)c(=O)c2c(O)cc(O)cc2n3C)CC1 | 11 | 24 | 7.2 | 39 | – | – | – | – | – |
| COc1cc(O)c2c(=O)c3cc(N)c(N4CCN(C)CC4)cc3n(C)c2c1 | – | – | – | – | 3.4 | 33 | 6.8 | 23 | – |
| CCn1c2cc(N3CCN(C)CC3)c(N)cc2c(=O)c2c(OC)cc(OC)cc21 | – | – | – | – | 16 | 99 | 26 | 61 | – |
| CCn1c2cc(Cl)c(N)cc2c(=O)c2c(O)cc(OC)cc21 | – | – | – | – | 16 | – | > 100 | – | – |
| CCn1c2cc(N3CCSCC3)c(N)cc2c(=O)c2c(O)cc(O)cc21 | > 100 | – | > 100 | – | – | – | – | – | – |
| CN1CCN(c2cc3nc4cc(O)cc(O)c4c(O)c3cc2N)CC1 | > 100 | > 100 | 57 | > 100 | – | – | – | – | – |
| CCn1c2cc(Cl)c(N)cc2c(=O)c2c(O)cc(O)cc21 | 13 | 13 | 1.6 | 74 | – | – | – | – | IC90 (CHO [23]): 71 µM; Ratio [24]: 0.6; IC50 (B16 [25]): 2.8 µM; IC90 [5]: > 100 µM; Ratio [26]: 0.5; IC50 [8]: 16 µM; IC50 (LoVo [27]): 15 µM; Ratio [28]: 0.1; IC50 (Homo sapiens [29]): 7.08 µM; IC90 (Homo sapiens [30]): 74.1 µM; IC90 (B16 [15]): 28 µM; IC50 (CHO [19]): 5.8 µM; IC90 (LoVo [31]): > 100 µM; IC90 (HL-60 [32]): 97.5 µM; IC50 (HL-60 [33]): 17 µM |
| CCN(CC)CCn1c2cc(O)c(N)cc2c(=O)c2c(O)cc(O)cc21 | 56 | > 100 | 26 | > 100 | – | – | – | – | – |
| CCN(CC)CCn1c2cc(N3CCN(C)CC3)c(N)cc2c(=O)c2c(OC)cc(OC)cc21 | – | – | – | – | 3.4 | 17 | 5.8 | 8.3 | – |
| CCn1c2cc(N3CC(C)NC(C)C3)c(N)cc2c(=O)c2c(O)cc(O)cc21 (configuration not stated) | 18 | 21 | 6.2 | 32 | – | – | – | – | IC90 (CHO [23]): 38 µM; IC50 (B16 [25]): 22 µM; IC90 [5]: 43 µM; IC50 [8]: 29 µM; IC50 (LoVo [27]): 21 µM; IC90 (B16 [15]): 32 µM; IC50 (CHO [19]): 12 µM; IC90 (LoVo [31]): 37 µM |
